According to BindingDB's records for doi:10.1021/jm0010217 (Menarini Ricerche, 2000):
Bridge positions count the residues as written; N and C are the ends. Square brackets hold non-standard residues; d marks the D form. Peptide text beside a SMILES is read from it. * marks the point of attachment. NH(β-GlcNAc) = CC(=O)N[C@@H]1[C@@H](O)[C@H](O)[C@@H](CO)O[C@H]1N*; Dap = NC[C@H](N)C(=O)O

What was measured:
Substance-K receptor [1] = target: T1, Substance-K receptor (Homo sapiens, UniProt P21452); experiment: Compound was evaluated for Kd value against [3H]-SR- 48968 on the Wild-type tachykinin receptor 2
T1 sequence (P21452 whole entry): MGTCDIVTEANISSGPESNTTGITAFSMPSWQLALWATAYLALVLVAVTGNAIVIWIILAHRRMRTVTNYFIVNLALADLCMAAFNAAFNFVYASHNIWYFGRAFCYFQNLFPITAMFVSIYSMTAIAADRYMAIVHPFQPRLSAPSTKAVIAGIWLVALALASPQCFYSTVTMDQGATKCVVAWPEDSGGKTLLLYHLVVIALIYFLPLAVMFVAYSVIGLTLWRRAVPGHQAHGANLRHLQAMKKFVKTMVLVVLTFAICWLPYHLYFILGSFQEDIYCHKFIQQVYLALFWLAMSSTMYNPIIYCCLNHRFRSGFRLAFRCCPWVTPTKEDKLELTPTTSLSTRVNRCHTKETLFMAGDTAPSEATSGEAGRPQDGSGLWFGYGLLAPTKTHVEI

Substance-K receptor [2] = target: T2, Substance-K receptor (Homo sapiens, UniProt P21452, Y266F); experiment: Compound was evaluated for Kd value against [3H]-SR- 48968 on the Tyr266Phe mutated human NK-2 receptor
T2 sequence (P21452 whole entry): T1 sequence (P21452 whole entry)

Substance-K receptor [3] = target: T3, Substance-K receptor (Homo sapiens, UniProt P21452, Y206F); experiment: Compound was evaluated for Kd value against [125I]-NKA on the Tyr206Phe mutated human NK-2 receptor
T3 sequence (P21452 whole entry): T1 sequence (P21452 whole entry)

Substance-K receptor [4] = target: T1, Substance-K receptor; experiment: Compound was evaluated for Kd value against [125I]NKA on the Wild-type tachykinin receptor 2
Substance-K receptor [5] = target: T4, Substance-K receptor (Homo sapiens, UniProt P21452, F270A); experiment: Compound was evaluated for Kd value against [3H]-SR- 48968 on the Phe270Ala mutated human NK-2 receptor
T4 sequence (P21452 whole entry): T1 sequence (P21452 whole entry)

Substance-K receptor [6] = target: T3, Substance-K receptor; experiment: Compound was evaluated for Kd value against [3H]-SR- 48968 on the Tyr206Phe mutated human NK-2 receptor
Substance-K receptor [7] = target: T1, Substance-K receptor; experiment: (§1) Compound was evaluated for Kd value against [3H]-SR- 48968 on the Tyr206Ala mutated human NK-2 receptor
Substance-K receptor [8] = target: T2, Substance-K receptor; experiment: Compound was evaluated for Kd value against [125I]NKA on the Tyr266Phe mutated human NK-2 receptor
Substance-K receptor [9] = target: T3, Substance-K receptor; experiment: Compound was evaluated for Kd value against [125I]NKA on the Tyr206Phe mutated human NK-2 receptor
Outline: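 Human NK-2 receptor carrying the point mutation, transfected into CHO cells. Radioligand binding with [125I]NKA.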

Substance-K receptor [10] = target: T5, Substance-K receptor (Homo sapiens, UniProt P21452, Y206A); experiment: as §1
T5 sequence (P21452 whole entry): T1 sequence (P21452 whole entry)

| Kd (Substance-K receptor [1]) [nM] | Kd (Substance-K receptor [2]) [nM] | Kd (Substance-K receptor [3]) [nM] | Kd (Substance-K receptor [4]) [nM] | Kd (Substance-K receptor [5]) [nM] | Kd (Substance-K receptor [6]) [nM] | Kd (Substance-K receptor [7]) [nM] | Kd (Substance-K receptor [8]) [nM] | Kd (Substance-K receptor [9]) [nM] | Kd (Substance-K receptor [10]) [nM] | Structure (SMILES) |
| --- | --- | --- | --- | --- | --- | --- | --- | --- | --- | --- |
| 4.4 | 48 | 3.1 | 2.1 | 291 | 1.9 | > 1000 | 26 | – | – | CC(=O)N[C@@H]1[C@@H](O)[C@H](O)[C@@H](CO)O[C@H]1NC(=O)C[C@@H]1NC(=O)[C@H](CC(C)C)NC(=O)[C@@H]2CNC(=O)C[C@H](NC1=O)C(=O)N[C@@H](Cc1c[nH]c3ccccc13)C(=O)N[C@@H](Cc1ccccc1)C(=O)N2 (cyclo(D(NH(β-GlcNAc))DWF[Dap]L); lactam 2-5) |
| 10 | 48 | – | 2.7 | 208 | 1.3 | – | 34 | 3.6 | 1960 | O=C1CCC(=O)N[C@@H](Cc2c[nH]c3ccccc23)C(=O)N[C@@H](Cc2ccccc2)C(=O)N[C@H](Cc2ccccc2)CN1 [MEN-11558] |
